Assay results published in ChEMBL document CHEMBL5576142, “Exploring 2-Sulfonylpyrimidine Warheads as Acrylamide Surrogates for Targeted Covalent Inhibition: A BTK Story” (J Med Chem, 2024).
Active and inactive are the calls of the source. No cut-off for these calls is given here.

Tests used:
[1] = test system: Epidermal growth factor receptor (Homo sapiens), P00533 [G719S]; experiment: Inhibition of EGFR G719S mutant (unknown origin) expressed in expressed in Escherichia coli BL21 at 1 uM incubated for 1 hr by Eurofins-KinomeScan assay relative to control
[2] = biological target: T1, Tyrosine-protein kinase BTK (Homo sapiens, UniProt Q06187); conditions: OCILY7, dose 500.0 nM, time 1.0 hrs
[3] = test system: Epidermal growth factor receptor (Homo sapiens), P00533 [L861Q]; experiment: Inhibition of EGFR L861Q mutant (unknown origin) expressed in expressed in Escherichia coli BL21 at 1 uM incubated for 1 hr by Eurofins-KinomeScan assay relative to control
[4] = biological target: T1, Tyrosine-protein kinase BTK; conditions: OCILY7, dose 500.0 nM, time 1.0 hrs; remark: listed apart in the source
[5] = test system: Epidermal growth factor receptor (Homo sapiens), P00533 [G719C]; experiment: Inhibition of EGFR G719C mutant (unknown origin) expressed in expressed in Escherichia coli BL21 at 1 uM incubated for 1 hr by Eurofins-KinomeScan assay relative to control
[6] = test system: Epidermal growth factor receptor (Homo sapiens), P00533 [T790M]; experiment: Inhibition of EGFR T790M mutant (unknown origin) expressed in expressed in Escherichia coli BL21 at 1 uM incubated for 1 hr by Eurofins-KinomeScan assay relative to control
[7] = biological target: T1, Tyrosine-protein kinase BTK; conditions: OCILY7, dose 500.0 nM, time 1.0 hrs; remark: listed apart in the source
[8] = biological target: T1, Tyrosine-protein kinase BTK; conditions: OCILY7, dose 500.0 nM, time 1.0 hrs; remark: listed apart in the source
[9] = biological target: T1, Tyrosine-protein kinase BTK; conditions: OCILY7, dose 500.0 nM, time 1.0 hrs; remark: listed apart in the source
[10] = biological target: T1, Tyrosine-protein kinase BTK
[11] = biological target: T1, Tyrosine-protein kinase BTK; experiment: Inhibition of BTK in anti-IgM induced human OCILY7 cells assessed as increase in calcium flux at 250 nM incubated for […] followed by anti-IgM and Pluronic F127 stimulation measured after […] by Fluo-3 AM based flow cytometry; format: cell-based; conditions: time 5.0 hrs
[12] = test system: TMD8; experiment: Induction of necroptosis in human TMD8 cells assessed as upregulation of TRPM7 gene expression at 1 uM incubated for 8 hrs by RNA-sequencing analysis; format: functional, cell-based
Method in brief: (§1)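 TMD8 cells (RPMI-1640, 10% FBS, glutamine) exposed to compound at 1 μM or DMSO for 8 h. Total RNA extracted and analysed by RNA-seq. Differential expression called against DMSO at FDR < 0.01 with |log2FC| > 0.5.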

[13] = test system: TMD8; experiment: Induction of apoptosis in human TMD8 cells assessed as necrotic cells at 10 nM incubated for 72 hrs by Annexin-V/PI staining based flow cytometry (reference value: 3 %); format: functional
[14] = test system: TMD8; experiment: Induction of apoptosis in human TMD8 cells assessed as early apoptotic cells at 1000 nM incubated for 72 hrs by Annexin-V/PI staining based flow cytometry (reference value: 4.8 %); format: functional
[15] = GSH reactivity in PBS buffer at pH 7.4 assessed as pseudo-first order rate constant incubated upto 6 hrs at 20 degreeC by LC-MS analysis; format: physicochemical; conditions: pH 7.4, 6 h
Method in brief: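 Compound at 100 μM with 1 mM GSH (10 equiv) in PBS pH 7.4, containing 100 μM 4-hydroxybenzoic acid as internal standard and 5% v/v DMSO, held at 20 °C. LC-MS traces taken every 10 min. Normalized integrals plotted against time to give a pseudo-first-order rate constant. Run in triplicate.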

[16] = test system: TMD8; experiment: Induction of apoptosis in human TMD8 cells assessed as early apoptotic cells at 10 nM incubated for 72 hrs by Annexin-V/PI staining based flow cytometry (reference value: 4.8 %); format: functional
[17] = test system: TMD8; experiment: Induction of apoptosis in human TMD8 cells assessed as late apoptotic cells at 10 nM incubated for 72 hrs by Annexin-V/PI staining based flow cytometry (reference value: 25.4 %); format: functional
[18] = test system: TMD8; experiment: Induction of apoptosis in human TMD8 cells assessed as late apoptotic cells at 100 nM incubated for 72 hrs by Annexin-V/PI staining based flow cytometry (reference value: 25.4 %); format: functional
[19] = test system: TMD8; experiment: Induction of pyroptosis in human TMD8 cells assessed as upregulation of NLRP7 gene expression at 1 uM incubated for 8 hrs by RNA-sequencing analysis; format: functional, cell-based; method in brief: as §1
[20] = biological target: T1, Tyrosine-protein kinase BTK; experiment: Inhibition of NanoLuc fused BTK (unknown origin) transiently transfected in HEK293 cells incubated for 1 hr by NanoBRET assay; format: cell-based
[21] = test system: TMD8; experiment: Induction of apoptosis in human TMD8 cells assessed as necrotic cells at 100 nM incubated for 72 hrs by Annexin-V/PI staining based flow cytometry (reference value: 3 %); format: functional
[22] = test system: TMD8; experiment: Induction of pyroptosis in human TMD8 cells assessed as upregulation of TLR4 gene expression at 1 uM incubated for 8 hrs by RNA-sequencing analysis; format: functional, cell-based; method in brief: as §1
[23] = test system: TMD8; experiment: Induction of apoptosis in human TMD8 cells assessed as necrotic cells at 1000 nM incubated for 72 hrs by Annexin-V/PI staining based flow cytometry (reference value: 3 %); format: functional
[24] = test system: TMD8; experiment: Induction of necroptosis in human TMD8 cells assessed as upregulation of RIPK1 gene expression at 1 uM incubated for 8 hrs by RNA-sequencing analysis; format: functional, cell-based; method in brief: as §1
[25] = test system: TMD8; experiment: Induction of necroptosis in human TMD8 cells assessed as upregulation of TNFSF10 gene expression at 1 uM incubated for 8 hrs by RNA-sequencing analysis; format: functional, cell-based; method in brief: as §1
[26] = test system: TMD8; experiment: Induction of pyroptosis in human TMD8 cells assessed as upregulation of TLR8 gene expression at 1 uM incubated for 8 hrs by RNA-sequencing analysis; format: functional, cell-based; method in brief: as §1
[27] = test system: TMD8; experiment: Downregulation of CYP1A1 gene expression in human TMD8 cells at 1 uM incubated for 8 hrs by RNA-sequencing analysis; format: functional, cell-based; method in brief: as §1
[28] = test system: TMD8; experiment: Induction of necroptosis in human TMD8 cells assessed as upregulation of TLR4 gene expression at 1 uM incubated for 8 hrs by RNA-sequencing analysis; format: functional, cell-based; method in brief: as §1
[29] = test system: TMD8; experiment: Induction of apoptosis in human TMD8 cells assessed as viable cells at 1000 nM incubated for 72 hrs by Annexin-V/PI staining based flow cytometry (reference value: 66 %); format: functional; conditions: read-out: Activity
[30] = biological target: T1, Tyrosine-protein kinase BTK; experiment: Covalent inhibition of full-length BTK (unknown origin) expressed in Escherichia coli BL21 (DE3) at 100 nM incubated for 1 hr in presence of ATP by ADP-Glo kinase assay relative to control
[31] = Stability in human plasma assessed as parent compound remaining incubated for 3 hrs by UPLC-MS analysis; format: ADME, cell-free; conditions: read-out: Stability
[32] = test system: TMD8; experiment: Downregulation of CD83 gene expression in human TMD8 cells at 1 uM incubated for 8 hrs by RNA-sequencing analysis; format: functional, cell-based
Method in brief: (§2)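 TMD8 cells (RPMI-1640, 10% FBS, penicillin/streptomycin, 2 mM glutamine) exposed to compound or DMSO vehicle for 8 h; total RNA extracted for RNA-seq. Differential expression versus DMSO scored at FDR < 0.01 with log2 fold change beyond ±0.5.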

[33] = test system: TMD8; experiment: Downregulation of EGR2 gene expression in human TMD8 cells at 1 uM incubated for 8 hrs by RNA-sequencing analysis; format: functional, cell-based; method in brief: as §2
[34] = test system: TMD8; experiment: Downregulation of NFKBID gene expression in human TMD8 cells at 1 uM incubated for 8 hrs by RNA-sequencing analysis; format: functional, cell-based; method in brief: as §2
[35] = test system: TMD8; experiment: Downregulation of IL-10 gene expression in human TMD8 cells at 1 uM incubated for 8 hrs by RNA-sequencing analysis; format: functional, cell-based; method in brief: as §2
[36] = test system: TMD8; experiment: Downregulation of NR4A1 gene expression in human TMD8 cells at 1 uM incubated for 8 hrs by RNA-sequencing analysis; format: functional, cell-based; method in brief: as §2
[37] = test system: TMD8; experiment: Downregulation of LTA gene expression in human TMD8 cells at 1 uM incubated for 8 hrs by RNA-sequencing analysis; format: functional, cell-based; method in brief: as §2

Epidermal growth factor receptor (Homo sapiens), P00533 [T790M], sequence (P00533 whole entry T790M): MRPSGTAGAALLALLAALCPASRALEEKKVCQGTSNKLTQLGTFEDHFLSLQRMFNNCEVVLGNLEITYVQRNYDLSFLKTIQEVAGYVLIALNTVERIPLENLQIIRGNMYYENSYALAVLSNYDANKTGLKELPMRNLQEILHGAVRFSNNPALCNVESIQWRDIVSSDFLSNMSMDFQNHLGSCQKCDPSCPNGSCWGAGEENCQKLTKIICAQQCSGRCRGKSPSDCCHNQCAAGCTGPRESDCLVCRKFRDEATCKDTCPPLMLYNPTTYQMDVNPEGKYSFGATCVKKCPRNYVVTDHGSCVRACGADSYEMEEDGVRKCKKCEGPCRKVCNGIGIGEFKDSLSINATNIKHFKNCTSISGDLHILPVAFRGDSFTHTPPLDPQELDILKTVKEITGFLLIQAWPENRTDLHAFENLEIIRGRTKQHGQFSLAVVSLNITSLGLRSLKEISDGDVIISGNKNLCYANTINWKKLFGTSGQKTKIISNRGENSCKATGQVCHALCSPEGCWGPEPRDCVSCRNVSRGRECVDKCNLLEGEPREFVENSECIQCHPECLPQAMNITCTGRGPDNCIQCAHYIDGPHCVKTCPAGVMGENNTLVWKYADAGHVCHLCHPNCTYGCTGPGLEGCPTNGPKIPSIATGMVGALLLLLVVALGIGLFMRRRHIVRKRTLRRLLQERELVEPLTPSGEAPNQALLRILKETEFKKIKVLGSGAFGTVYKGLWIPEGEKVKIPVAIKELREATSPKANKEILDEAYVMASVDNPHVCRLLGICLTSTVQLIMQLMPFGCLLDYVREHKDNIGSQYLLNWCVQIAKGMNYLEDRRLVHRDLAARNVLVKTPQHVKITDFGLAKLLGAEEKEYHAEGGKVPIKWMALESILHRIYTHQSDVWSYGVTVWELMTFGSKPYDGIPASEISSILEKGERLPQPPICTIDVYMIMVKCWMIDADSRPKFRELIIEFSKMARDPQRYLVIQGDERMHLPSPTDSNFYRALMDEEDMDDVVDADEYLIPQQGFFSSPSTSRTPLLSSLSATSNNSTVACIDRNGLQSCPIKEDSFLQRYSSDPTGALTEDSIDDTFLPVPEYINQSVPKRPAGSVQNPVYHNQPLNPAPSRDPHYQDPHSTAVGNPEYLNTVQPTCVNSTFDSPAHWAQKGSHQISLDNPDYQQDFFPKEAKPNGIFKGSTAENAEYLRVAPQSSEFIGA
T1 sequence (Q06187 whole entry): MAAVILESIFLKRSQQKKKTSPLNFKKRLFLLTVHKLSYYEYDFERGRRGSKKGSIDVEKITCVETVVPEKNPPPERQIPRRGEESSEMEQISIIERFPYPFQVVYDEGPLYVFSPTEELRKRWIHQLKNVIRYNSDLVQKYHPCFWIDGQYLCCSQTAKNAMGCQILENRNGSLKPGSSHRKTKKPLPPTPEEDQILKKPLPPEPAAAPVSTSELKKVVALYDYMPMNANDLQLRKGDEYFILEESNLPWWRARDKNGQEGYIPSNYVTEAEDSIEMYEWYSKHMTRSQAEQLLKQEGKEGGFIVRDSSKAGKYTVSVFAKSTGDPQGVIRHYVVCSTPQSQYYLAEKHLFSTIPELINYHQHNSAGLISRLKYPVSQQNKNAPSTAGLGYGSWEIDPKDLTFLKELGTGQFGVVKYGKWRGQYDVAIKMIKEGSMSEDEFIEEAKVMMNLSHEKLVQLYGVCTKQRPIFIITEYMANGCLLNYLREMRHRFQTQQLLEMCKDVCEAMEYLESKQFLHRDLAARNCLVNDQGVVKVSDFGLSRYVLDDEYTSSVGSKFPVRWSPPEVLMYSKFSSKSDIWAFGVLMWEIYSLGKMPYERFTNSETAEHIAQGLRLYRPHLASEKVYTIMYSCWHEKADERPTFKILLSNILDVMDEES
Epidermal growth factor receptor (Homo sapiens), P00533 [L861Q], sequence (P00533 whole entry L861Q): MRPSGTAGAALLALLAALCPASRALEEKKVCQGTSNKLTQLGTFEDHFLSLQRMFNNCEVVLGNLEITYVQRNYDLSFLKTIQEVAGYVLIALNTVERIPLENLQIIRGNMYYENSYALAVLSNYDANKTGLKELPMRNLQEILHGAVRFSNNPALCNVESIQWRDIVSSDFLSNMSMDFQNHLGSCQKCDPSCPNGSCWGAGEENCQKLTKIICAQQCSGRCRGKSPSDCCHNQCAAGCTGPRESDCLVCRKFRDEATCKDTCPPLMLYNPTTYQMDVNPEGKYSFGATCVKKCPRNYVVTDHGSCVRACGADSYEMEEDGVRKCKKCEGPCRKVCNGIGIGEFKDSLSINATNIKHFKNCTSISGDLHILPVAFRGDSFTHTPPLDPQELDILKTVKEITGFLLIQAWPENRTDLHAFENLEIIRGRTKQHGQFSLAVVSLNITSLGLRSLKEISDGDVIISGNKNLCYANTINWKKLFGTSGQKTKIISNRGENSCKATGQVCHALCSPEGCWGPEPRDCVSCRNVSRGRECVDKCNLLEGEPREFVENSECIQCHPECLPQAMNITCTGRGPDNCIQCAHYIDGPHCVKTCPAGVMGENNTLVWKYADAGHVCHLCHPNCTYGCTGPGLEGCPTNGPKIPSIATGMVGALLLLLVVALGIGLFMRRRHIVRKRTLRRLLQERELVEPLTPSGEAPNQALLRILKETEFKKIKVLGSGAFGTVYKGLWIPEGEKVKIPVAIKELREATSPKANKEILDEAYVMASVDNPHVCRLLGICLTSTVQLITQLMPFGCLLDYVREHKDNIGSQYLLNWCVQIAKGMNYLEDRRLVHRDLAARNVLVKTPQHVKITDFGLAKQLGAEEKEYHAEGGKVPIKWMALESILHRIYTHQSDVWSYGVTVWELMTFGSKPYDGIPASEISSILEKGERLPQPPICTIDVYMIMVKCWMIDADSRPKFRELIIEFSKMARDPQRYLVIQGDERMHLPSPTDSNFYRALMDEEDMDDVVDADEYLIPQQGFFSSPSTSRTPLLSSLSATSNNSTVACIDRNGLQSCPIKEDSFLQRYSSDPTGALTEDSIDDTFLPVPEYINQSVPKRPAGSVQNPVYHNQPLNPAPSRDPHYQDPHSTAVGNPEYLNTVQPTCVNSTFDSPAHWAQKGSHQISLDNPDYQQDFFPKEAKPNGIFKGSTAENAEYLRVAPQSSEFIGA
Epidermal growth factor receptor (Homo sapiens), P00533 [G719C], sequence (P00533 whole entry G719C): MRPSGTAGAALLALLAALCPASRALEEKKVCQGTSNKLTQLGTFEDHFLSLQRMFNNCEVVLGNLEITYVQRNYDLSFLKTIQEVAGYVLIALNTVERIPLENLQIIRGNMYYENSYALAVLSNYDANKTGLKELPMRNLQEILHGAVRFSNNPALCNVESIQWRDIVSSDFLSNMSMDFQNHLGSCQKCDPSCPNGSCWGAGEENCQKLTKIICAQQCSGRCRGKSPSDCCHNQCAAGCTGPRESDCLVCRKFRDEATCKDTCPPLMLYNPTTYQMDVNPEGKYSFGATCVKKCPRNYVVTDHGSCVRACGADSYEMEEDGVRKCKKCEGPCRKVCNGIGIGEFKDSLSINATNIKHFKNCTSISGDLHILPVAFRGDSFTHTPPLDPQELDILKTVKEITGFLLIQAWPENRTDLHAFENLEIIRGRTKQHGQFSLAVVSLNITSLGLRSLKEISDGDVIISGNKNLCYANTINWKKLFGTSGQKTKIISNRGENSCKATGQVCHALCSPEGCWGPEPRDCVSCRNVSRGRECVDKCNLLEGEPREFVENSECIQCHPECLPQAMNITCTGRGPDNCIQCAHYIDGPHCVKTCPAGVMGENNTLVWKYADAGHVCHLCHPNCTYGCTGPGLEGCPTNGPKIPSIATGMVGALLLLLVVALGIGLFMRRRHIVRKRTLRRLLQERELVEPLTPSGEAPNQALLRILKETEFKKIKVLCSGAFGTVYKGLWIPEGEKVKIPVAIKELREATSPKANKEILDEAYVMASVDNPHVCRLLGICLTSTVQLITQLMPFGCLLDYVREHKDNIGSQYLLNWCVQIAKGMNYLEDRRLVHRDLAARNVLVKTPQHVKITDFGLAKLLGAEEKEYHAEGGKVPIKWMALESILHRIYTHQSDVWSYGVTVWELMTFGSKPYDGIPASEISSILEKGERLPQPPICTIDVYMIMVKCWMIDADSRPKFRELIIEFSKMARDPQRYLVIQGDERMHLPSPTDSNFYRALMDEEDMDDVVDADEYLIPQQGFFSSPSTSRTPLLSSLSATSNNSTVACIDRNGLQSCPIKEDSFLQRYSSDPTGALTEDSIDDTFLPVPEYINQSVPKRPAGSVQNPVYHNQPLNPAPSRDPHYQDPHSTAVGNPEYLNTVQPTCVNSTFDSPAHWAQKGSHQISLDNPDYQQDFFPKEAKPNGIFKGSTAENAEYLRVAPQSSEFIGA

Row | Structure (SMILES) | inhibition [1] | inhibition [2] | inhibition [3] | inhibition [4] | inhibition [5] | inhibition [6] | inhibition [7] | inhibition [8] | inhibition [30] [%] | other results
1 | COC(=O)c1cnc(S(C)(=O)=O)nc1N1CCC[C@H](n2nc(-c3ccc(Oc4ccccc4)cc3)c3c(N)ncnc32)C1 | Active | inactive | Active | Active | Active | Active | inactive | inactive | – | –
2 | Cc1cnc(S(C)(=O)=O)nc1N1CCC[C@H](n2nc(-c3ccc(Oc4ccccc4)cc3)c3c(N)ncnc32)C1 | Active | inactive | Active | Active | Active | Active | inactive | inactive | – | inhibition [9]: inactive; Kinact [10]: 0.007 s⁻¹; inhibition [11]: Active
3 | CNC(=O)c1cnc(S(C)(=O)=O)nc1N1CCC[C@H](n2nc(-c3ccc(Oc4ccccc4)cc3)c3c(N)ncnc32)C1 | Active | inactive | Active | Active | Active | Active | inactive | inactive | – | Activity [12]: Active; Activity [13]: 3.9%; Activity [14]: 14.5%; K [15]: 47 10^-5/s; Activity [16]: 3.4%; inhibition [9]: inactive; Activity [17]: 26.6%; Activity [18]: 53%; Activity [19]: Active; IC50 [20]: 0.6 nM; Activity [21]: 4.6%; Activity [22]: Active; inhibition [11]: Active; Activity [23]: 4.5%; Activity [24]: Active; Activity [25]: Active; Activity [26]: Active; Activity [27]: Active; Activity [28]: Active; viability at 1 µM [29]: 14.7%
4 | Nc1ncnc2c1c(-c1ccc(Oc3ccccc3)cc1)nn2[C@H]1CCCN(C(=O)c2cnc(S(=O)(=O)c3ccccc3)nc2)C1 | – | – | – | – | – | – | – | – | 40 | –
5 | CS(=O)(=O)c1ncc(Cl)c(C(=O)N2CCC[C@H](n3nc(-c4ccc(Oc5ccccc5)cc4)c4c(N)ncnc43)C2)n1 | – | – | – | – | – | – | – | – | 80 | –
6 | CS(=O)(=O)c1nccc(C(=O)N2CCC[C@H](n3nc(-c4ccc(Oc5ccccc5)cc4)c4c(N)ncnc43)C2)n1 | – | – | – | – | – | – | – | – | 80 | –
7 | CCOC(=O)c1cnc(S(C)(=O)=O)nc1N1CCC[C@H](n2nc(-c3ccc(Oc4ccccc4)cc3)c3c(N)ncnc32)C1 | Active | inactive | Active | Active | Active | Active | inactive | inactive | > 95 | remaining at 3 h [31]: 22%
8 | C=CC(=O)N1CCC[C@@H](n2nc(-c3ccc(Oc4ccccc4)cc3)c3c(N)ncnc32)C1 | – | – | – | – | – | – | – | – | – | Activity [32]: Active; Activity [33]: Active; Activity [34]: Active; Activity [35]: Active; Activity [36]: Active; Activity [37]: Active
9 | CS(=O)(=O)c1ncc(C(=O)N2CCC[C@H](n3nc(-c4ccc(Oc5ccccc5)cc4)c4c(N)ncnc43)C2)cn1 | – | – | – | – | – | – | – | – | 80 | –
10 | CCCCS(=O)(=O)c1nccc(C(=O)N2CCC[C@H](n3nc(-c4ccc(Oc5ccccc5)cc4)c4c(N)ncnc43)C2)n1 | – | – | – | – | – | – | – | – | 40 | –
11 | CCCCS(=O)(=O)c1ncc(C(=O)N2CCC[C@H](n3nc(-c4ccc(Oc5ccccc5)cc4)c4c(N)ncnc43)C2)cn1 | – | – | – | – | – | – | – | – | 40 | –
